Test results from ChEMBL document CHEMBL2396594, “Designing allosteric regulators of thrombin. Exosite 2 features multiple subsites that can be targeted by sulfated small molecules for inducing inhibition” (J Med Chem, 2013).

What was measured:
[1] = (§1) Binding affinity to human plasma alpha-thrombin exosite-2 using spectrozyme TH as substrate after overnight incubation at 25 degC by spectrophotometric analysis in presence of 0.65 uM gamma'-fibrinogen peptide; assay type: cell-free
Homo sapiens [2] = organism: Homo sapiens; test: as §1; assay type: cell-free
[3] = Inhibition of recombinant human thrombin R93A mutant expressed in BHK cells using S2238 as substrate after overnight incubation at 25 degC
In short: (§2)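 BHK-expressed, HPC4 immunoaffinity-purified thrombins, activated from prothrombin form. Active-site concentration from amidolysis and antithrombin titration. Enzyme (1.5−7.5 nM final) incubated overnight at 25 °C with inhibitor in Tris pH 7.4 buffer in coated cuvettes. Residual activity from S2238 initial rate at A405, using at least 9−10 points. Logistic fit gives IC50. Ratio is mutant IC50 over wild-type IC50.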

Prothrombin [4] = target: Prothrombin (Homo sapiens, UniProt P00734); test: Inhibition of wild type recombinant human thrombin expressed in BHK cells using S2238 as substrate after overnight incubation at 25 degC; in short: as §2
Homo sapiens [5] = organism: Homo sapiens; test: Selectivity ratio of IC50 for recombinant human thrombin R233A mutant to IC50 for wild type recombinant human thrombin; in short: as §2
[6] = (§3) Binding affinity to human plasma alpha-thrombin exosite-2 using spectrozyme TH as substrate after overnight incubation at 25 degC by spectrophotometric analysis in presence of 0.2 uM gamma'-fibrinogen peptide; assay type: cell-free
Homo sapiens [7] = organism: Homo sapiens; test: as §3; assay type: cell-free
[8] = Inhibition of recombinant human thrombin R165A mutant expressed in BHK cells using S2238 as substrate after overnight incubation at 25 degC; in short: as §2
[9] = Inhibition of recombinant human thrombin R175A mutant expressed in BHK cells using S2238 as substrate after overnight incubation at 25 degC; in short: as §2
Homo sapiens [10] = organism: Homo sapiens; test: Uncompetitive inhibition of human plasma alpha-thrombin using spectrozyme TH as substrate assessed as decrease in enzyme Vmax at 3.6 uM after overnight incubation at 25 degC by Michaelis-Menten equation analysis relative to control; assay type: cell-free
In short: (§4)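 5 nM plasma α-thrombin with fixed inhibitor, preincubated overnight at 25 °C or 2 h at 37 °C in 20 mM Tris-HCl pH 7.4, 100 mM NaCl, 2.5 mM CaCl2, 0.1% PEG8000. Initial Spectrozyme TH (2−80 μM) hydrolysis rate read at 405 nm with under 10% substrate consumption. Michaelis−Menten fit gives KM and VMAX; error ±1 SE.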

[11] = (§5) Binding affinity to human plasma alpha-thrombin exosite-2 using spectrozyme TH as substrate after overnight incubation at 25 degC by spectrophotometric analysis in presence of 42.6 uM unfractionated heparin; assay type: cell-free
Homo sapiens [12] = organism: Homo sapiens; test: as §5; assay type: cell-free
[13] = (§6) Binding affinity to human plasma alpha-thrombin exosite-2 using spectrozyme TH as substrate after overnight incubation at 25 degC by spectrophotometric analysis in presence of 20 uM heparin octasaccharide; assay type: cell-free
Homo sapiens [14] = organism: Homo sapiens; test: as §6; assay type: cell-free
[15] = (§7) Binding affinity to human plasma alpha-thrombin exosite-2 using spectrozyme TH as substrate after overnight incubation at 25 degC by spectrophotometric analysis in presence of 3 uM heparin octasaccharide; assay type: cell-free
Homo sapiens [16] = organism: Homo sapiens; test: as §7; assay type: cell-free
Plasma = test: Anticoagulant activity in human plasma assessed as increase in activated partial […] time at 139 uM after 4 mins by fibrometric analysis relative to control; assay type: functional
In short: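 Citrated human plasma, one-stage recalcification, fibrometer read-out. APTT: 90 μL plasma + 10 μL inhibitor or vehicle + prewarmed 0.2% ellagic acid, 4 min, then 25 mM CaCl2 (37 °C). PT: inhibitor + plasma 30 s at 37 °C, then prewarmed thromboplastin. Duplicates. Quadratic trend line fit gives concentration doubling clotting time versus vehicle blank.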

[17] = Inhibition of recombinant human thrombin K240A mutant expressed in BHK cells using S2238 as substrate after overnight incubation at 25 degC; in short: as §2
[18] = (§8) Binding affinity to human plasma alpha-thrombin exosite-2 using spectrozyme TH as substrate after overnight incubation at 25 degC by spectrophotometric analysis in presence of 2 uM gamma'-fibrinogen peptide; assay type: cell-free
Homo sapiens [19] = organism: Homo sapiens; test: as §8; assay type: cell-free
[20] = (§9) Binding affinity to human plasma alpha-thrombin exosite-2 using spectrozyme TH as substrate after overnight incubation at 25 degC by spectrophotometric analysis in presence of 6.5 uM gamma'-fibrinogen peptide; assay type: cell-free
Homo sapiens [21] = organism: Homo sapiens; test: as §9; assay type: cell-free
Homo sapiens [22] = organism: Homo sapiens; test: Uncompetitive inhibition of human plasma alpha-thrombin using spectrozyme TH as substrate assessed as decrease in substrate Km at 9.9 uM after 2 hrs at 37 degC by Michaelis-Menten equation analysis relative to control; assay type: cell-free; in short: as §4
[23] = Inhibition of human plasma alpha-thrombin assessed as spectrozyme TH hydrolysis preincubated for 10 mins by spectrophotometric analysis; assay type: cell-free
In short: (§10)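 Human plasma α-thrombin (5 nM final) with inhibitor (1−900 μM final) in 20 mM Tris-HCl pH 7.4, 100 mM NaCl, 2.5 mM CaCl2, 0.1% PEG8000, PEG20000-coated cuvettes, 10 min. Spectrozyme TH then added (30 μM final). Initial rate from A405 increase. Residual activity fitted by logistic equation with floating Hill slope, Y0, YM to give IC50.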

[24] = Inhibition of recombinant human thrombin R233A mutant expressed in BHK cells using S2238 as substrate after overnight incubation at 25 degC; in short: as §2
[25] = Inhibition of recombinant human thrombin R126A mutant expressed in BHK cells using S2238 as substrate after overnight incubation at 25 degC; in short: as §2
[26] = (§11) Binding affinity to human plasma alpha-thrombin exosite-1 using spectrozyme TH as substrate after overnight incubation at 25 degC by spectrophotometric analysis in presence of 3 nM hirugen peptide; assay type: cell-free
Homo sapiens [27] = organism: Homo sapiens; test: as §11; assay type: cell-free
Prothrombin [28] = target: Prothrombin (Homo sapiens, UniProt P00734, R97A); test: Inhibition of recombinant human thrombin R97A mutant expressed in BHK cells using S2238 as substrate after overnight incubation at 25 degC; in short: as §2
[29] = Inhibition of recombinant human thrombin K236A mutant expressed in BHK cells using S2238 as substrate after overnight incubation at 25 degC; in short: as §2
[30] = (§12) Binding affinity to human plasma alpha-thrombin exosite-1 using spectrozyme TH as substrate after overnight incubation at 25 degC by spectrophotometric analysis in presence of 5 nM hirugen peptide; assay type: cell-free
Homo sapiens [31] = organism: Homo sapiens; test: as §12; assay type: cell-free
Homo sapiens [32] = organism: Homo sapiens; test: Inhibition of human plasma alpha-thrombin assessed as spectrozyme TH hydrolysis at 1 to 900 uM preincubated for 10 mins by spectrophotometric analysis relative to control; assay type: cell-free; in short: as §10
Homo sapiens [33] = organism: Homo sapiens; test: Uncompetitive inhibition of human plasma alpha-thrombin using spectrozyme TH as substrate assessed as decrease in substrate Km at 3.6 uM after overnight incubation at 25 degC by Michaelis-Menten equation analysis relative to control; assay type: cell-free; in short: as §4
[34] = (§13) Binding affinity to human plasma alpha-thrombin exosite-2 using spectrozyme TH as substrate after overnight incubation at 25 degC by spectrophotometric analysis in presence of 4.2 uM unfractionated heparin; assay type: cell-free
Homo sapiens [35] = organism: Homo sapiens; test: as §13; assay type: cell-free

- IC50 [1]: 1100 nM
- pIC50(app) (Homo sapiens [2]): 5.95
- IC50 [3]: 190 nM
- pIC50 [3]: 6.73
- IC50 (Prothrombin [4]; read-out: IC50): 260 nM
- IC50 (Prothrombin [4]; read-out: pIC50 (converted)): 263 nM
- Ratio IC50 (Homo sapiens [5]): 3.8
- IC50 [6]: 1200 nM
- pIC50(app) (Homo sapiens [7]): 5.94
- pIC50 [8]: 6.59
- IC50 [9]: 430 nM
- pIC50 [9]: 6.363
- fold change (FC) (Homo sapiens [10]): 4.3
- IC50 [11]: 5600 nM
- pIC50(app) (Homo sapiens [12]): 5.26
- IC50 [13]: 1800 nM
- pIC50(app) (Homo sapiens [14]): 5.75
- IC50 [15]: 1400 nM
- pIC50(app) (Homo sapiens [16]): 5.87
- IC50 [17]: 270 nM
- pIC50 [17]: 6.57
- IC50 [18]: 1200 nM
- pIC50(app) (Homo sapiens [19]): 5.92
- IC50 [20]: 1300 nM
- pIC50(app) (Homo sapiens [21]): 5.88
- fold change (FC) (Homo sapiens [22]): 4.1
- IC50 ([23]; read-out: IC50): 670 nM
- IC50 ([23]; read-out: pIC50 (converted)): 676 nM
- IC50 [24]: 980 nM
- pIC50 [24]: 6.01
- IC50 [25]: 290 nM
- pIC50 [25]: 6.55
- IC50 [26]: 900 nM
- pIC50(app) (Homo sapiens [27]): 6.07
- IC50 (Prothrombin [28]; read-out: IC50): 370 nM
- IC50 (Prothrombin [28]; read-out: pIC50 (converted)): 363 nM
- IC50 [29]: 400 nM
- pIC50 [29]: 6.4
- IC50 [30]: 800 nM
- pIC50(app) (Homo sapiens [31]): 6.1
- Efficacy (Homo sapiens [32]): 80%
- fold change (FC) (Homo sapiens [33]): 3.1
- IC50 [34]: 1000 nM
- pIC50(app) (Homo sapiens [35]): 6
SMILES: CCOC(=O)c1c(C)oc2cc(OC)c(OCc3oc4cc(OC)c(OCc5oc6cc(OC)c(OS(=O)(=O)[O-])cc6c5C(=O)OCC)cc4c3C(=O)OCC)cc12.[Na+]
- fold change (FC) (Plasma): 2
